Data on 9 compounds can be found in ChEMBL document CHEMBL3612040, “Discovery of Selective Small Molecule Inhibitors of Monoacylglycerol Acyltransferase 3” (J Med Chem, 2015).

Where only a bound is given, the exact number is not on record here.

A short description of series [1]: Lipophilicity, logD of the compound at pH 7.4. The following applies: buffer. The format is physicochemical. The method in brief: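 Shake-flask octanol:water partition at pH 7.4, with MS analysis of samples.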
Series [2] can be described thus: Intrinsic clearance in human liver microsomes. Type of series: ADME. Particulars: read-out: CLH.
Series [3] is described as follows: Apparent permeability in RRCK cells. Type of series: ADME, cell-based, Canis lupus familiaris, MDCKII-LE. Particulars: dog, MDCK.
Series [4] addresses T1, Diacylglycerol O-acyltransferase 1 (Homo sapiens, UniProt O75907).
T1 sequence (O75907 whole entry): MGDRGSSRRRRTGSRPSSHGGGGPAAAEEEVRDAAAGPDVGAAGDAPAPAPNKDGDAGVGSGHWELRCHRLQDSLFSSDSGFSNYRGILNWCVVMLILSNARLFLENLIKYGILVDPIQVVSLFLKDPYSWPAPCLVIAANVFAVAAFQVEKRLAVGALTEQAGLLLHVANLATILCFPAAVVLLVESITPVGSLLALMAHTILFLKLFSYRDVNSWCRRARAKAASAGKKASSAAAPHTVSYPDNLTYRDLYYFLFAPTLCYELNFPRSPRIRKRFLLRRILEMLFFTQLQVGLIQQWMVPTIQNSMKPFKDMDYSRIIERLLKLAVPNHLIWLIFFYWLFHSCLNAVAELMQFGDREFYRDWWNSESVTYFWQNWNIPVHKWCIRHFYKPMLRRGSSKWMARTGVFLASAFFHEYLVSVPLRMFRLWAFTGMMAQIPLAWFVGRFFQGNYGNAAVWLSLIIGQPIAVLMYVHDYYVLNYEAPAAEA
The series is described as follows: Inhibition of DGAT1 (unknown origin) assessed as effect on incorporation of [1-14C]decanoyl moiety into TG using [1-14C]decanoyl-CoA and 1,2-didecanoyl-sn-glycerol as substrates.

The target of series [5] is T2, Diacylglycerol O-acyltransferase 2 (Homo sapiens, UniProt Q96PD7).
T2 sequence (Q96PD7 whole entry): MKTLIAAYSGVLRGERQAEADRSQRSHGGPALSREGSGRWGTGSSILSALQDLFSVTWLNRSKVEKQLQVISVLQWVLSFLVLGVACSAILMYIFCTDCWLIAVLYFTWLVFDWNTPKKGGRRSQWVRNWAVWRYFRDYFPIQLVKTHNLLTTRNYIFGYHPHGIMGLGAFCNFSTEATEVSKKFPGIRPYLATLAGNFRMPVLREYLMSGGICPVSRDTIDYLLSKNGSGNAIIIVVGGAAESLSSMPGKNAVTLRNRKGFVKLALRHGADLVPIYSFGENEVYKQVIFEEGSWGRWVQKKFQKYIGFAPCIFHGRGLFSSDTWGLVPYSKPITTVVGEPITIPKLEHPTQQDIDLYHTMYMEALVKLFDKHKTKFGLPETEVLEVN
In words: Inhibition of DGAT2 (unknown origin) using [1-14C]decanoyl-CoA and didecanoyl-sn-glycerol substrates incubated for 40 mins. The method in brief:
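DGAT2 membrane fraction (0.01 mg/mL) in 100 mM Hepes-NaOH pH 7.4, 20 mM MgCl2, 200 nM MAFP. Compound first held 20 min with 0.04% fatty-acid-free BSA, then preincubated 120 min at RT with enzyme. Started with 30 µM [1-14C]decanoyl-CoA and 125 µM 1,2-didecanoyl-sn-glycerol; ran 40 min at RT, acid-stopped. Labelled TAG read by scintillation after phase partitioning.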

Series [6] deals with T3, CYP2C8 (Homo sapiens, UniProt P10632).
T3 sequence (P10632 whole entry): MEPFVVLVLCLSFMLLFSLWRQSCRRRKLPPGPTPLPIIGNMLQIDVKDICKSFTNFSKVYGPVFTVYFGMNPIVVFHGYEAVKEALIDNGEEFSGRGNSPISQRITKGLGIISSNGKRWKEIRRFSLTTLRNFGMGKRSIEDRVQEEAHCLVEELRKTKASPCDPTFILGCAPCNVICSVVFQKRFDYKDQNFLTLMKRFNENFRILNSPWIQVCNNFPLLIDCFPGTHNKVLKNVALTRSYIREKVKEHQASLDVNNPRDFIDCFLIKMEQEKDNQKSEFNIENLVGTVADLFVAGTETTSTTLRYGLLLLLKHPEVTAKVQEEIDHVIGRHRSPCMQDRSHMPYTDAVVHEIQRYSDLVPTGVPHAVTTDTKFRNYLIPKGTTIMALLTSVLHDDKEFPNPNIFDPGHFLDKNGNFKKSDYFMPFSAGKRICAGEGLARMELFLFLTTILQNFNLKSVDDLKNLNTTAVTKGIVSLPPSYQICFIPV
In words: Inhibition of CYP2C8 (unknown origin) at 3 uM. The format is ADME.

Series [7] has as its target CYP2C9 (Homo sapiens, UniProt P11712). In words: Inhibition of CYP2C9 (unknown origin) at 3 uM. The format is ADME.
For series [8], the system named is Hepatocyte. In words: Drug metabolism in human hepatocytes assessed as compound oxidation. The format is ADME, cell-based.
In series [9] the target is Cytochrome P450 2C9 (Homo sapiens, UniProt P11712). In words: Drug metabolism in human hepatocytes assessed as CYP2C9-mediated compound oxidation. Type of series: ADME, cell-based, Hepatocyte.
Chain of Cytochrome P450 2C9 (P11712 whole entry): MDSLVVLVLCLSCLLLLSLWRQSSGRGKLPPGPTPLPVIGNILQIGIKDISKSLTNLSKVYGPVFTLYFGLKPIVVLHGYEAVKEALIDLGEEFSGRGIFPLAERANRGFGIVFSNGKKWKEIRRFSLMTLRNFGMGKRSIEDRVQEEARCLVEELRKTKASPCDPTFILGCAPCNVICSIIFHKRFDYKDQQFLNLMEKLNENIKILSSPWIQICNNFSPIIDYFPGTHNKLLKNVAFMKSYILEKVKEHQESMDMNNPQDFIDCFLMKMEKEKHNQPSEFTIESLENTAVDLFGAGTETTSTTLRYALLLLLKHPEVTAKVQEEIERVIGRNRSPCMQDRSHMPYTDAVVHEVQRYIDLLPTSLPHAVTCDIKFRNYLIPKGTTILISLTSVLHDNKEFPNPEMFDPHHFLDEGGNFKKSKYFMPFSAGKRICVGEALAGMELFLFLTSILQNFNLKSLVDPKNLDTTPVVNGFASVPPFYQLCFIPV

Chain of CYP2C9 (P11712 whole entry): as above

For orientation: logD means the decadic logarithm of the distribution of all forms, ionised or not, between an organic phase and buffer at a given pH. Read a low logD as a more hydrophilic compound. The term Papp denotes a coefficient for how fast a substance crosses the barrier. For the compound `COc1cccc(CC(=O)N2Cc3ccc(S(=O)(=O)Nc4cnn(C5COC5)n4)cc3C2)c1`, the logD in series [1] is 0.2. Further, the microsomal CLint in series [2] was under 8 µL/min/mg. For the same compound, the Papp in series [3] worked out at 3 ×10⁻⁶ cm/s.
Compound `COc1cccc(CC(=O)N2Cc3ccc(S(=O)(=O)Nc4cnn(C(C)C)n4)cc3C2)c1` displayed a logD in series [1] of 1.4. Moreover, the microsomal CLint in series [2] is under 8 µL/min/mg. For the same compound, the apparent permeability (Papp) in series [3] is 25 ×10⁻⁶ cm/s.
What is called IC50 is the concentration that inhibits the measured activity by half. Broadly, the inhibition is the share of the control response that was lost under treatment. A high value points to a strong effect. For `COc1cccc(CC(=O)N2Cc3ccc(S(=O)(=O)NCCc4cccc(F)c4)cc3C2)c1`, the IC50 in [4] is 31 µM; in series [5], over 40 µM. This compound returned a logD in series [1] of 3.6. Besides, the microsomal CLint in series [2] is over 320 µL/min/mg. Also, in series [3], the apparent permeability coefficient (Papp) is 8 ×10⁻⁶ cm/s. Also, the inhibition at 3 µM in [6] was 29%; in series [7] it was 35%.
In [1], `COc1cccc(CC(=O)N2Cc3ccc(S(=O)(=O)Nc4cnn(C5CCOCC5)n4)cc3C2)c1` came in with a log distribution coefficient (logD) of 0.9. Further, in series [2], the microsomal CLint was under 8 µL/min/mg. The Papp in series [3] was determined as 5 ×10⁻⁶ cm/s. Besides, the Stability entry in series [8] is given as “Stable”.
In series [1], `COc1cccc(CC(=O)N2Cc3ccc(S(=O)(=O)Nc4cnn(C)n4)cc3C2)c1` gave a logD of 0.2. Also, the microsomal CLint in series [2] is under 8 µL/min/mg. Also, in series [3], the Papp stood at 1 ×10⁻⁶ cm/s.
Consider `COc1cccc(CC(=O)N2Cc3ccc(S(=O)(=O)Nc4cnn(-c5ccccc5)n4)cc3C2)c1`, for which the log distribution coefficient (logD) in [1] came out at 2.3. Besides, the microsomal CLint in [2] was determined as 273 µL/min/mg. In addition, the Papp in [3] stood at 15 ×10⁻⁶ cm/s. Moreover, the results for the inhibition at 3 µM in series [6] and in series [7] were 48% and 88%, respectively. The Drug metabolism result in [8] and in series [9] was “metabolite_detected” in each case.
`COc1cccc(CC(=O)N2Cc3ccc(S(=O)(=O)Nc4cnn(C5CC(F)(F)C5)n4)cc3C2)c1` yielded a logD in series [1] of 1.5. In addition, the microsomal CLint in series [2] was under 8 µL/min/mg. For the same compound, the Papp in series [3] worked out at 7 ×10⁻⁶ cm/s.
On to `COc1cccc(CC(=O)N2Cc3ccc(S(=O)(=O)N(C)CCc4cccc(F)c4)cc3C2)c1`, for which, in [1], the logD is 3.9. Also, the microsomal CLint in [2] was over 320 µL/min/mg. In addition, the Papp in [3] turned out to be 4 ×10⁻⁶ cm/s.
In [1], `COc1cccc(CC(=O)N2Cc3ccc(S(=O)(=O)Nc4cnn(-c5ccc(F)cc5)n4)cc3C2)c1` displayed a logD of 2.5. The microsomal CLint in series [2] came out at 13 µL/min/mg. In addition, the Papp in series [3] turned out to be 6 ×10⁻⁶ cm/s. For the same compound, the inhibition at 3 µM in series [6] is 62%; in [7], 95%.
